Measurements reported in ChEMBL document CHEMBL3872252, “New bithiazolyl hydrazones: Novel synthesis, characterization and antitubercular evaluation” (Bioorg Med Chem Lett, 2017).

Key:
Staphylococcus aureus [1] = experiment: Growth inhibition of Staphylococcus aureus at 30 ug/ml; format: functional; details: read-out: GI
[2] = Antitubercular activity against Mycobacterium tuberculosis H37Ra ATCC 25177 dormant stage measured on day 12 by XTT reduction menadione based two-fold dilution assay; format: functional; details: ATCC 25177, 288 h
Method in brief: (§1)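 M. tuberculosis H37Ra ATCC 25177 was exposed to 0.7–100 μg/mL in two-fold steps (0.7, 1.5, 3.1 … 100). Active stage was read after 8 days and dormant stage after 12 days of incubation. Inhibition was read by XTT reduction menadione assay (XRMA), absorbance 470 nm. MIC90 is the concentration giving ≥90% inhibition (µg/mL).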

[3] = Selectivity index, ratio of GI50 for human THP1 cells to MIC90 for Mycobacterium tuberculosis H37Ra ATCC 25177 active stage; format: toxicity, cell-based, THP-1; details: read-out: Selectivity Index
Method in brief: (§2)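 Cytotoxicity was measured on human MCF-7, HCT116 and THP-1 cells by MTT assay, with paclitaxel as reference. GI50 is the concentration inhibiting 50% of cell growth. The selectivity index is GI50 for the given cell line divided by MIC90 for the given mycobacterial strain and stage.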

[4] = Selectivity index, ratio of GI50 for human HCT116 cells to MIC90 for Mycobacterium bovis BCG ATCC 35743 active stage; format: toxicity, cell-based, HCT-116; details: read-out: Selectivity Index; method in brief: as §2
[5] = Selectivity index, ratio of GI50 for human THP1 cells to MIC90 for Mycobacterium bovis BCG ATCC 35743 dormant stage; format: toxicity, cell-based, THP-1; details: read-out: Selectivity Index
Method in brief: (§3)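 Cytotoxicity was measured on human MCF-7, HCT116 and THP-1 cells by MTT assay, with paclitaxel as reference. The selectivity index is GI50 for the given cell line divided by MIC90 for the given mycobacterial strain and stage.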

Escherichia coli [6] = experiment: Growth inhibition of Escherichia coli at 3 ug/ml; format: functional; details: read-out: GI
Method in brief: (§4)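 Screened against Gram-negative E. coli and P. aeruginosa and Gram-positive S. aureus and B. subtilis. Compound was tested at 3 µg/ml, and the read-out is percent growth inhibition.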

Staphylococcus aureus [7] = experiment: Growth inhibition of Staphylococcus aureus at 3 ug/ml; format: functional; details: read-out: GI; method in brief: as §4
Pseudomonas aeruginosa [8] = experiment: Growth inhibition of Pseudomonas aeruginosa at 30 ug/ml; format: functional; details: read-out: GI
Escherichia coli [9] = experiment: Growth inhibition of Escherichia coli at 30 ug/ml; format: functional; details: read-out: GI
Pseudomonas aeruginosa [10] = experiment: Growth inhibition of Pseudomonas aeruginosa at 3 ug/ml; format: functional; details: read-out: GI; method in brief: as §4
[11] = Selectivity index, ratio of GI50 for human HCT116 cells to MIC90 for Mycobacterium bovis BCG ATCC 35743 dormant stage; format: toxicity, cell-based, HCT-116; details: read-out: Selectivity Index; method in brief: as §3
[12] = Cytotoxicity against human THP1 cells by MTT assay; format: toxicity, cell-based, THP-1
[13] = Cytotoxicity against human HCT116 cells by MTT assay; format: toxicity, cell-based, HCT-116
[14] = Selectivity index, ratio of GI50 for human HCT116 cells to MIC90 for Mycobacterium tuberculosis H37Ra ATCC 25177 dormant stage; format: toxicity, cell-based, HCT-116; details: read-out: Selectivity Index; method in brief: as §3
Bacillus subtilis [15] = experiment: Growth inhibition of Bacillus subtilis at 30 ug/ml; format: functional; details: read-out: GI
[16] = Selectivity index, ratio of GI50 for human MCF7 cells to MIC90 for Mycobacterium tuberculosis H37Ra ATCC 25177 dormant stage; format: toxicity, cell-based; details: read-out: Selectivity Index; method in brief: as §3
[17] = Selectivity index, ratio of GI50 for human THP1 cells to MIC90 for Mycobacterium bovis BCG ATCC 35743 active stage; format: toxicity, cell-based, THP-1; details: read-out: Selectivity Index; method in brief: as §2
[18] = Selectivity index, ratio of GI50 for human THP1 cells to MIC90 for Mycobacterium tuberculosis H37Ra ATCC 25177 dormant stage; format: toxicity, cell-based, THP-1; details: read-out: Selectivity Index; method in brief: as §3
Pseudomonas aeruginosa [19] = experiment: Growth inhibition of Pseudomonas aeruginosa at 10 ug/ml; format: functional; details: read-out: GI
[20] = Antitubercular activity against Mycobacterium bovis BCG ATCC 35743 active stage measured on day 8 by nitrate reductase based two-fold dilution assay; format: functional, Mycobacterium bovis BCG str. ATCC 35743; details: Mycobacterium tuberculosis variant bovis BCG, ATCC 35743, 192 h
[21] = Selectivity index, ratio of GI50 for human MCF7 cells to MIC90 for Mycobacterium bovis BCG ATCC 35743 dormant stage; format: toxicity, cell-based; details: read-out: Selectivity Index; method in brief: as §3
[22] = Antitubercular activity against Mycobacterium tuberculosis H37Ra ATCC 25177 active stage measured on day 8 by XTT reduction menadione based two-fold dilution assay; format: functional; details: ATCC 25177, 192 h; method in brief: as §1
Bacillus subtilis [23] = experiment: Growth inhibition of Bacillus subtilis at 10 ug/ml; format: functional; details: read-out: GI
[24] = Antitubercular activity against Mycobacterium tuberculosis H37Ra ATCC 25177 active stage infected in human THP1 cells measured on day 8 by nitrate reductase assay; format: functional, THP-1; details: ATCC 25177, 192 h
[25] = Cytotoxicity against human MCF7 cells by MTT assay; format: toxicity, cell-based
[26] = Antitubercular activity against Mycobacterium tuberculosis H37Ra ATCC 25177 dormant stage infected in human THP1 cells measured on day 12 by nitrate reductase assay; format: functional, THP-1; details: ATCC 25177, 288 h
Escherichia coli [27] = experiment: Growth inhibition of Escherichia coli at 10 ug/ml; format: functional; details: read-out: GI
[28] = Selectivity index, ratio of GI50 for human HCT116 cells to MIC90 for Mycobacterium tuberculosis H37Ra ATCC 25177 active stage; format: toxicity, cell-based, HCT-116; details: read-out: Selectivity Index; method in brief: as §2
[29] = Selectivity index, ratio of GI50 for human MCF7 cells to MIC90 for Mycobacterium bovis BCG ATCC 35743 active stage; format: toxicity, cell-based; details: read-out: Selectivity Index; method in brief: as §2
[30] = Selectivity index, ratio of GI50 for human MCF7 cells to MIC90 for Mycobacterium tuberculosis H37Ra ATCC 25177 active stage; format: toxicity, cell-based; details: read-out: Selectivity Index; method in brief: as §2
Bacillus subtilis [31] = experiment: Growth inhibition of Bacillus subtilis at 3 ug/ml; format: functional; details: read-out: GI; method in brief: as §4
Staphylococcus aureus [32] = experiment: Growth inhibition of Staphylococcus aureus at 10 ug/ml; format: functional; details: read-out: GI
[33] = Antitubercular activity against Mycobacterium bovis BCG ATCC 35743 dormant stage measured on day 12 by nitrate reductase based two-fold dilution assay; format: functional, Mycobacterium bovis BCG str. ATCC 35743; details: Mycobacterium tuberculosis variant bovis BCG, ATCC 35743, 288 h

C/C(=N\Nc1nc(-c2ccc(F)cc2)cs1)c1sc(-c2ccccc2)nc1C
inhibition of growth at 30 µg/mL (Staphylococcus aureus [1]): 73.2%
IC50 [2]: > 100 µg/mL
MIC90 [2]: > 100 µg/mL
selectivity ratio [3]: 1
selectivity ratio [4]: 1
selectivity ratio [5]: 1
inhibition of growth at 3 µg/mL (Escherichia coli [6]): 72.5%
inhibition of growth at 3 µg/mL (Staphylococcus aureus [7]): 70.7%
inhibition of growth at 30 µg/mL (Pseudomonas aeruginosa [8]): 74%
inhibition of growth at 30 µg/mL (Escherichia coli [9]): 74.7%
inhibition of growth at 3 µg/mL (Pseudomonas aeruginosa [10]): 71.5%
selectivity ratio [11]: 1
GI50 ([12]; THP1 cells): > 100 µg/mL
GI90 ([12]; thp-1): > 100 µg/mL
GI50 ([13]; HCT116 cells): > 100 µg/mL
GI90 ([13]; hct-116): > 100 µg/mL
selectivity ratio [14]: 1
inhibition of growth at 30 µg/mL (Bacillus subtilis [15]): 71.1%
selectivity ratio [16]: 1
selectivity ratio [17]: 1
selectivity ratio [18]: 1
inhibition of growth at 10 µg/mL (Pseudomonas aeruginosa [19]): 73.2%
IC50 [20]: > 100 µg/mL
MIC90 [20]: > 100 µg/mL
selectivity ratio [21]: 1
IC50 [22]: > 100 µg/mL
MIC90 [22]: > 100 µg/mL
inhibition of growth at 10 µg/mL (Bacillus subtilis [23]): 70.2%
MIC90 [24]: > 100 µg/mL
GI50 ([25]; MCF7 cells): > 100 µg/mL
GI90 ([25]; mcf7): > 100 µg/mL
MIC90 [26]: > 100 µg/mL
inhibition of growth at 10 µg/mL (Escherichia coli [27]): 74%
selectivity ratio [28]: 1
selectivity ratio [29]: 1
selectivity ratio [30]: 1
inhibition of growth at 3 µg/mL (Bacillus subtilis [31]): 68.5%
inhibition of growth at 10 µg/mL (Staphylococcus aureus [32]): 72.5%
IC50 [33]: > 100 µg/mL
MIC90 [33]: > 100 µg/mL
